Active and inactive are the calls of the source. The calls are words filed in the database; no cut-off is given here.
Experiments:
[1] = test system: K562; assay: Antiproliferative activity against human K562 cells after 48 hrs by MTT assay; format: functional, cell-based; conditions: K562, 48 h
How it was run: (§1)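 MTT assay. Cells were seeded at 5-10×10^3 per well and incubated overnight at 37 °C under 5% CO2. Graded compound concentrations or equal DMSO in fresh medium were then added for 48 h. MTT (5 mg/mL stock) was added for a further 4 h, formazan was dissolved in DMSO, and A490 was read. IC50 is given as mean ± S.D. of three experiments in triplicate.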

[2] = test system: HepG2; assay: Antiproliferative activity against human HepG2 cells after 48 hrs by MTT assay; format: functional, cell-based; conditions: HepG2, 48 h; how it was run: as §1
[3] = test system: U-937; assay: Antiproliferative activity against human U937 cells after 48 hrs by MTT assay; format: functional, cell-based; conditions: U-937, 48 h; how it was run: as §1
[4] = test system: A549; assay: Antiproliferative activity against human A549 cells after 48 hrs by MTT assay; format: functional, cell-based; conditions: A549, 48 h; how it was run: as §1
[5] = test system: HeLa; assay: Antiproliferative activity against human HeLa cells after 48 hrs by MTT assay; format: functional, cell-based; how it was run: as §1
[6] = Antiproliferative activity against human QSG7701 cells after 48 hrs by MTT assay; format: cell-based; conditions: QSG7701, 48 h; how it was run: as §1
[7] = Safety index, ratio of compound IC50 to m-AMSA IC50 for human QSG7701 cells; format: ADME, cell-based; conditions: read-out: Ratio IC50
[8] = species on record: Bos taurus; assay: Binding affinity to calf thymus DNA assessed as bathochromic shift at 40 uM after 5 mins by UV-Visible absorption spectral analysis
How it was run: (§2)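 UV-vis titration in Tris-HCl pH 7.4 in a 1.0 cm quartz cell. Compound was at 40 µM (added from a 5 mM DMSO stock) with ct DNA at final 0, 0.75, 2.25, 3.75, 6.00 and 9.75 µM. Each mixture was incubated 5 min before the absorption spectrum was recorded.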

[9] = species on record: Bos taurus; assay: Binding affinity to calf thymus DNA after 5 mins by UV-Visible absorption spectral analysis; how it was run: as §2
[10] = species on record: Bos taurus; assay: Binding affinity to calf thymus DNA after 5 mins by fluorescence emission spectral analysis
How it was run: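 Fluorescence titration in Tris-HCl pH 7.4. Compound came from a 5 mM DMSO stock, with ct DNA at final 0, 0.2, 0.7, 1, 1.5 and 2.5 µM. Mixtures were incubated 5 min before emission spectra were recorded. Quenching was fitted to F0/F = 1 + Kq[Q].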

[11] = species on record: Homo sapiens; assay: Inhibition of human topoisomerase-2 at 50 to 100 uM using supercoiled pBR322 DNA as substrate after 10 to 15 mins by ethidium bromide staining based electrophoresis
How it was run: (§3)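 Relaxation of supercoiled pBR322 (500 ng) by 1 unit of human Top I or Top II, with or without compound in reaction buffer. Reactions ran 10-15 min at 37 °C and were stopped with loading buffer. Products were run on 1% agarose in TAE at 90 V for 25 min and stained with ethidium bromide under UV. Controls were CPT (Top I) and m-AMSA (Top II).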

[12] = species on record: Homo sapiens; assay: Inhibition of human topoisomerase-2 at 50 uM using supercoiled pBR322 DNA as substrate after 10 to 15 mins by ethidium bromide staining based electrophoresis relative to control; how it was run: as §3
[13] = test system: U-937; assay: Induction of apoptosis in human U937 cells after 48 hrs by Annexin-V FITC/propidium iodide staining based flow cytometry; format: functional, cell-based
How it was run: (§4)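 U937 cells were treated for 48 h at 0, 1 or 2.5 µM. Phosphatidylserine externalization (Annexin V-FITC) and membrane integrity (PI) were then read by flow cytometry using a kit per the manufacturer's instructions.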

[14] = test system: U-937; assay: Induction of apoptosis in human U937 cells assessed as live cells at 1 uM after 48 hrs by Annexin-V FITC/propidium iodide staining based flow cytometry (reference value: 92.4%); format: functional; how it was run: as §4
[15] = test system: U-937; assay: Induction of apoptosis in human U937 cells assessed as early apoptotic cells at 1 uM after 48 hrs by Annexin-V FITC/propidium iodide staining based flow cytometry (reference value: 7.42%); format: functional; how it was run: as §4
[16] = test system: U-937; assay: Induction of apoptosis in human U937 cells assessed as late apoptotic cells at 1 uM after 48 hrs by Annexin-V FITC/propidium iodide staining based flow cytometry (reference value: 0.144%); format: functional; how it was run: as §4
[17] = test system: U-937; assay: Induction of apoptosis in human U937 cells assessed as necrotic cells at 1 uM after 48 hrs by Annexin-V FITC/propidium iodide staining based flow cytometry relative to control; format: functional; how it was run: as §4
[18] = test system: U-937; assay: Induction of apoptosis in human U937 cells assessed as live cells at 2.5 uM after 48 hrs by Annexin-V FITC/propidium iodide staining based flow cytometry (reference value: 92.4%); format: functional; how it was run: as §4
[19] = test system: U-937; assay: Induction of apoptosis in human U937 cells assessed as early apoptotic cells at 2.5 uM after 48 hrs by Annexin-V FITC/propidium iodide staining based flow cytometry (reference value: 7.42%); format: functional; how it was run: as §4
[20] = test system: U-937; assay: Induction of apoptosis in human U937 cells assessed as late apoptotic cells at 2.5 uM after 48 hrs by Annexin-V FITC/propidium iodide staining based flow cytometry (reference value: 0.144%); format: functional; how it was run: as §4
[21] = test system: U-937; assay: Induction of apoptosis in human U937 cells assessed as necrotic cells at 2.5 uM after 48 hrs by Annexin-V FITC/propidium iodide staining based flow cytometry relative to control; format: functional; how it was run: as §4
[22] = test system: U-937; assay: Induction of apoptosis in human U937 cells assessed as increase in cleaved caspase-8 protein expression at 1 to 2.5 uM after 48 hrs by Western blot analysis; format: functional, cell-based
How it was run: (§5)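 U937 cells in dishes were exposed to 1 or 2.5 µM for 48 h and lysed on ice for 0.5 h. Protein was quantified by BCA, run on 12% SDS-PAGE and transferred to PVDF. Membranes were blocked in 5% milk for 1 h, and primary antibody was applied overnight at 4 °C. Cleaved caspase-3/7/8 was detected with β-actin as loading control.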

[23] = test system: U-937; assay: Induction of apoptosis in human U937 cells assessed as increase in cleaved caspase-7 protein expression at 1 to 2.5 uM after 48 hrs by Western blot analysis; format: functional, cell-based; how it was run: as §5
[24] = test system: U-937; assay: Induction of apoptosis in human U937 cells assessed as increase in cleaved caspase-3 protein expression at 1 to 2.5 uM after 48 hrs by Western blot analysis; format: functional, cell-based; how it was run: as §5
[25] = species on record: Homo sapiens; assay: Inhibition of human topoisomerase-2 at 10 uM using supercoiled pBR322 DNA as substrate after 10 to 15 mins by ethidium bromide staining based electrophoresis relative to control; how it was run: as §3
[26] = biological target: T1, DNA topoisomerase 1 (Homo sapiens) (UniProt P11387); assay: Inhibition of human topoisomerase-1 at 100 uM using supercoiled pBR322 DNA as substrate after 10 to 15 mins by ethidium bromide staining based electrophoresis; how it was run: as §3
T1 sequence (whole entry): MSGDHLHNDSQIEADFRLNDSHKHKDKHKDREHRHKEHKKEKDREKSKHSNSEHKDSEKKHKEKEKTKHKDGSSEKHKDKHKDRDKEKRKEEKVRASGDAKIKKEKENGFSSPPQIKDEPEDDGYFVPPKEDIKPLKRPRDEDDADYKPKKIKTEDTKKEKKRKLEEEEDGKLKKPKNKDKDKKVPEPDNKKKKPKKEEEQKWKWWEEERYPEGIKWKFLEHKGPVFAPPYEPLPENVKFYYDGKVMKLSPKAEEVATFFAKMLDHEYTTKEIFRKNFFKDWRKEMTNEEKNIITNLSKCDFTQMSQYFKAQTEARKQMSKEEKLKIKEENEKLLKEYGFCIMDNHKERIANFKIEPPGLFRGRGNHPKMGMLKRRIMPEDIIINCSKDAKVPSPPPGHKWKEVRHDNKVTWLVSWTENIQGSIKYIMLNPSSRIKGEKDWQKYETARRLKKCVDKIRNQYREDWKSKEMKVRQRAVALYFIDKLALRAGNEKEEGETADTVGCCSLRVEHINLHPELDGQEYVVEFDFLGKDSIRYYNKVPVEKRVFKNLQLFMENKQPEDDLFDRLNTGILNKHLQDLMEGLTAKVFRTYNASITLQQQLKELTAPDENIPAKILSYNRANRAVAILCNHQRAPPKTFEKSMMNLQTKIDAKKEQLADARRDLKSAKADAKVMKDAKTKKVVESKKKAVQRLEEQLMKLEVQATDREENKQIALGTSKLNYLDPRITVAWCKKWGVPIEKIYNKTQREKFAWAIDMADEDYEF

IC50 [1]	IC50 [2]	IC50 [3]	IC50 [5]	topoisomerase II inhibition (active/inactive) [11]	inhibition [12]	inhibition [25]	SMILES	IC50 [6]	also measured
6.06 µM	6.62 µM	0.57 µM	12.6 µM	Active	> 50%	–	COc1ccc2nc3cc(Cl)ccc3c(NCc3nc4ccccc4[nH]3)c2n1	29.4 µM	IC50 [4]: 4.8 µM; selectivity ratio [7]: > 3; Activity [8]: Active; Kb [9]: 3.34 ×10⁵ /M; Kq [10]: 2.34 ×10⁵ /M; Activity [13]: Dose-dependent effect; Activity [14]: 75.8%; Activity [15]: 17.5%; Activity [16]: 6.48%; Activity [17]: 0.227%; Activity [18]: 61.3%; Activity [19]: 26.2%; Activity [20]: 12.2%; Activity [21]: 0.322%; Activity [22]: Active; Activity [23]: Active; Activity [24]: Active
16.5 µM	> 20 µM	> 20 µM	–	Active	> 50%	> 40%	COc1ccc2nc3cc(Cl)ccc3c(Nc3ccc(F)cc3)c2n1	–	–
0.88 µM	5.21 µM	0.61 µM	19.2 µM	–	Active	56.9%	COc1cc(NS(C)(=O)=O)ccc1Nc1c2ccccc2nc2ccccc12 [AMSACRINE]	6.43 µM	–
13.7 µM	> 20 µM	> 20 µM	–	Active	> 50%	> 40%	COc1ccc2nc3cc(Cl)ccc3c(Nc3ccncc3)c2n1	–	–
15.5 µM	> 20 µM	> 20 µM	–	Active	> 50%	> 40%	COc1ccc2nc3cc(Cl)ccc3c(Nc3cccc(F)c3)c2n1	–	–
10.9 µM	> 20 µM	> 20 µM	–	Active	28.1%	–	COc1ccc2nc3cc(Cl)ccc3c(Nc3ccccc3F)c2n1	–	–
6.1 µM	> 20 µM	> 20 µM	–	Active	> 50%	> 40%	COc1ccc2nc3cc(Cl)ccc3c(Nc3ccccc3Cl)c2n1	–	–
> 20 µM	> 20 µM	–	–	–	–	–	COc1ccc2nc3cc(Cl)ccc3c(NCc3nc4ccccc4[nH]3)c2c1	–	–
14 µM	> 20 µM	> 20 µM	–	Active	> 50%	–	COc1ccc2nc3cc(Cl)ccc3c(Nc3ccc(C)cc3C)c2n1	–	–
13.8 µM	> 20 µM	> 20 µM	–	Active	> 50%	–	COc1ccc(Nc2c3ccc(Cl)cc3nc3ccc(OC)nc23)cc1	–	–
7.59 µM	> 20 µM	0.76 µM	14.8 µM	Active	> 50%	75.1%	COc1ccc2nc3cc(Cl)ccc3c(NCc3nc4ccccc4n3CCN(C)C)c2n1	21.2 µM	IC50 [4]: 13.1 µM; inhibition [26]: Active

SMILES	IC50 [1]	IC50 [2]	IC50 [3]	IC50 [5]	topoisomerase II inhibition (active/inactive) [11]	inhibition [12]	inhibition [25]	IC50 [6]	also measured
CC[C@@]1(O)C(=O)OCc2c1cc1n(c2=O)Cc2cc3ccccc3nc2-1 [CAMPTOTHECIN]	–	4.92 µM	–	3.8 µM	–	–	–	< 1 µM	IC50 [4]: < 1 µM
